Source: PubChem BioAssay
The list is not random: actives were taken first. Their share in the collection is about 3.9%.
Jurkat NFkB inh – inhibitors of the PMA/ionomycin-induced NF-kB reporter in Jurkat cells. PMA/ionomycin-induced NF-kB luciferase reporter, luminescence. inhibition, % at 4 µM. hit rate 0.53% among 330,000. AID 435003; in the data active = inhibition above about 50%
UPR XBP1 act – adaptive UPR (XBP1) activation. CHO-XBP1 luciferase reporter, IRE1-XBP1 UPR activation, luminescence; percent of tunicamycin response, DMSO as zero. activation, % at 20 µM. hit rate 0.33% among 330,000;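 active = versus positive control, 20 µM dose yields 30% or more activation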
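Test system: CHO-XBP1 luciferase reporter cells | Buffer or medium: Serum-containing F12 medium, 10% FBS | Schedule: 6 h compound exposure at 37 °C, 5% CO2 | Detection: Steady-Glo luciferase glow luminescence, 10 min after reagent addition | Read-out basis: Activation, % of tunicamycin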
UPR CHOP act – apoptotic UPR (CHOP) activation; AID 449763; hit rate 0.34% among 330,000; CHO-CHOP luciferase reporter, luminescence; percent of tunicamycin response over DMSO baseline; activation, % at 10 µM;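 active = at 10 µM dose, activation of 40% or more, normalized to positive control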
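System: CHO-CHOP luciferase reporter cell line; amount: 500 cells/well; buffer or medium: F12 medium containing 10% fetal bovine serum; incubation: 6 h compound exposure at 37 °C after overnight seeding; measured by: luciferase luminescence after 10 min with Steady-Glo reagent; evaluation: % reporter activation, DMSO baseline versus tunicamycin full activation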
697 NFkB inh – inhibitors of the PMA/ionomycin-induced NF-kB reporter in 697 B cells; hit rate 0.33% among 330,000; 697 B-cell NF-kB luciferase reporter, 16 h; inhibition, % at 4 µM; AID 435022; in the data active = inhibition above about 35%
Gli-Sufu block – blocks Gli-Sufu signaling in a luciferase reporter; Sufu-KO-LIGHT fibroblasts, Gli luciferase reporter luminescence; inhibition, % at 5 µM; hit rate 0.74% among 340,000;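 active = inhibition above about 55%, limit read from the data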
CHOP inhibitor – blocks CHOP induction under ER stress; CHO-K1 CHOP-promoter luciferase, tunicamycin-induced, 15-18 h; inhibition, % at 10 µM; hit rate 3.8% among 220,000; AID 2732;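 active = compounds that reduced the stress-induced luciferase reporter signal by more than about 70% of percent inhibition, limit read from the data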
Hits are given with their value; - = inactive; . = no result given.

SMILES	Jurkat NFkB inh	UPR XBP1 act	UPR CHOP act	697 NFkB inh	Gli-Sufu block	CHOP inhibitor
CC(C)Oc1cc(C(=O)NC2CCCCC2)c2ccccc2n1	-	-	-	-	-	.
CC(CN1CCOCC1)OC(=O)c1ccccc1Cl (configuration not stated)	-	-	-	-	-	.
CCOC(=O)c1c(C)[nH]c(C(=O)COC(=O)C2(C)CC2(Cl)Cl)c1C (configuration not stated)	-	-	-	-	-	81
CC(C)n1c2ccccc2c2nnc(SCC(=O)OCN3C(=O)c4ccccc4C3=O)nc21	-	-	-	-	-	90
O=C(CSc1nc2ncc(Cl)cc2[nH]1)c1c[nH]c2ccccc12	-	-	-	-	-	-
O=C(/C=C/c1ccccc1)NC(NC(=S)Nc1ccc(Cl)cc1Cl)C(Cl)(Cl)Cl (configuration not stated)	-	-	-	-	-	81
CCCCCC(=O)N/N=C(\C)c1ccccn1	-	-	-	-	-	-
CCOC(=O)c1cnc2ccc(C)cc2c1Nc1ccc(N2CCOCC2)cc1	-	-	-	-	-	72
O=C1C(=O)N(CCCn2ccnc2)C(c2ccc(Br)cc2)/C1=C(\O)c1ccc2c(c1)OCCO2 (configuration not stated)	-	-	-	-	-	.
Cc1ccc(N=N/C(=C\O)C(=O)c2ccc(Cl)cc2)cc1	-	-	-	-	-	95
Cc1oc2c(c1C(=O)O)C(=O)c1ccccc1C2=O	-	-	-	-	-	-
CS(=O)(=O)c1cnc2c(-c3ccc(F)cc3)cnn2c1N	-	-	-	-	-	-
CN(C(=O)c1cc2nc(-c3ccco3)cc(C(F)(F)F)n2n1)C1CCCCC1	-	-	-	-	-	92.8
Cc1ccc2cccc(OCC(=O)N(C)CC(=O)Nc3ccc(F)cc3)c2n1	-	-	-	-	-	.
CCCCn1c(N)c(N(CCC(C)C)C(=O)CCN2C(=O)C3CC=CCC3C2=O)c(=O)[nH]c1=O (configuration not stated)	-	-	-	-	-	.
Cn1c(C(=O)Nc2ccc(Cl)cc2)cc2cc(Cl)ccc21	-	-	-	-	-	.
CC(Sc1ccc(Cl)cc1)C(=O)Nc1ccccc1-c1ccccc1 (configuration not stated)	.	.	.	.	-	92.9
N#CCC(CNc1ncc(C(F)(F)F)cc1Cl)OC(=O)c1ccc(Cl)cc1 (configuration not stated)	-	-	-	-	-	-
COc1cc(C=C(c2nc3ccccc3s2)c2nc3ccccc3s2)ccc1O	-	-	-	-	-	74
COc1ccccc1-c1cc(SC)c(C#N)c(=O)o1	-	-	-	-	-	93.8
Cc1cc(Br)cc(C)c1NC(=S)NC(=O)CC(C)C	-	-	-	-	-	91.6
Cc1cccc(N(C(=O)Cn2nnc3ccccc32)C(C(=O)NC(C)(C)C)c2ccsc2)c1C (configuration not stated)	-	-	-	-	-	-
Cc1cc(C)cc(C(=O)O/N=C(\N)c2ccc(Br)cc2)c1	-	-	-	-	-	72
COc1ccc([C@@H]2Sc3ccccc3NC(=O)[C@@H]2O)cc1	-	-	-	-	-	.
CCOc1ccc(CCNC(=O)COC(=O)c2ccc(OC(C)C)cc2)cc1OCC	-	-	-	-	-	.
SMILES	Jurkat NFkB inh	UPR XBP1 act	UPR CHOP act	697 NFkB inh	Gli-Sufu block	CHOP inhibitor
Cc1ccsc1CN(C(=O)c1ccc([N+](=O)[O-])cc1)C1CCS(=O)(=O)C1 (configuration not stated)	-	-	-	-	-	.
CC1=NN(c2ccccc2)C(=O)/C1=C\c1cn(CCC#N)nc1-c1ccc(Cl)cc1	-	-	-	-	-	-
CC(=O)Nc1ccc(OCCC[n+]2ccccc2)cc1	-	-	-	-	-	-
CC(C)Cn1c(O)c(/C=C2\C=NN=C2c2ccccc2)sc1=S	-	-	-	-	-	71
O=S(=O)(Oc1ccc(C(=S)N2CCOCC2)cc1)c1ccc(Cl)cc1	-	-	-	-	-	.
O=C(/C=C/Nc1ccc(F)cc1F)c1ccco1	-	-	-	-	-	-
CCOC(=O)c1cc(CC)sc1NC(=O)CC1Sc2ccc(C(F)(F)F)cc2NC1=O (configuration not stated)	-	-	-	-	-	82
CCOC(=O)c1cc(-c2ccccc2C)n(CC2CC(c3cccc([N+](=O)[O-])c3)=NO2)n1 (configuration not stated)	-	-	-	-	-	.
CCOc1ccc(CCN2C(=O)C(=O)N([C@H](CCCN(C)Cc3ccccc3)CNCc3ccccc3)C[C@@H]2C(C)C)cc1	-	-	-	-	.	-
Cc1ccc(-c2noc(CSc3nnc(Cc4ccccc4)n3-c3ccc(Cl)cc3)n2)cc1	-	-	-	-	-	81
CCc1ccc(-c2cnc3nc[nH]c(=O)c3n2)cc1	-	-	-	-	-	.
O=C(CCl)Nc1cc(SCC(O)CO)cc([N+](=O)[O-])c1 (configuration not stated)	.	.	.	.	63	-
O=C(O)c1cccc(Sc2cc(Cl)ccc2C(=O)O)c1	-	-	-	-	-	.
Cc1ccsc1C(=O)N1CCCC(N2CCN(c3cccc(Cl)c3)CC2)C1 (configuration not stated)	-	-	-	-	-	.
COC(=O)c1cc(OC)c(OC)cc1NC(=O)c1cccc(C)c1	-	-	-	-	-	70
Cc1sc2nc(CSc3nc4ccccc4s3)[nH]c(=O)c2c1C	-	-	-	-	.	77
Cc1[nH]n(-c2ccccc2)c(=S)c1C=Nc1ccc([N+](=O)[O-])cc1	.	.	.	.	-	80.4
Cc1ccc(Nc2nc3ccccc3nc2-n2nc(C)cc2C)cc1	-	-	-	-	-	-
Cc1ccc(/C=C2/NC(=O)N(Cc3ccc(Br)cc3)C2=O)o1	-	-	-	-	-	104.7
Oc1ccc(NCc2ccccc2OCc2ccccc2F)cc1	-	-	-	-	-	85
COCCN(Cc1cc2cc3c(cc2nc1Cl)OCO3)C(=O)Nc1ccc(F)cc1	-	-	-	-	-	-
CC1CC(C)C[N+](=C2C=C(N3CCCC3)CC(C)(C)C2)C1 (configuration not stated)	.	.	.	.	86.0	-
CC(CN1CCOCC1)OC(=O)c1ccc(Br)cc1 (configuration not stated)	-	-	-	-	-	92
O=C(Nc1ccon1)c1ccc(OC2CCCC2)cc1	-	-	-	-	-	78
CCOc1ccc(S(=O)(=O)N2CCN(CCNS(=O)(=O)c3ccc(C)cc3)CC2)cc1	-	-	-	-	-	.
CCOc1ccc(N(CC(=O)Nc2ccc(C)c(C)c2)S(=O)(=O)c2c(C)noc2C)cc1	-	-	-	-	-	76
CCC(C)[C@H](NC(=O)C1CC(=O)N(c2ccc3c(c2)OCO3)C1)C(=O)NC1CCCCC1 (some centres not stated)	-	-	-	-	-	.
CC(C)CC(=O)Nc1cc2nn(-c3ccccc3)nc2cc1Cl	-	-	-	-	-	85
